Reference: article PMC10583834 (Chemical Research in Toxicology, 2023)

What was measured:
[1] = system: CYP3A4; conditions: CYP3A4 inactivation in human liver microsomes; cited from earlier work
[2] = system: women; conditions: cited from earlier work
[3] = target: T1, recombinant CYP2B6 (Homo sapiens, UniProt P20813); test: Glutathione trapping and metabolite formation with recombinant CYP2B6; type: in vitro ADME; conditions: recombinant CYP2B6 100 pmol/mL, 1 mM GSH, 60 min
T1 sequence (P20813 1-491): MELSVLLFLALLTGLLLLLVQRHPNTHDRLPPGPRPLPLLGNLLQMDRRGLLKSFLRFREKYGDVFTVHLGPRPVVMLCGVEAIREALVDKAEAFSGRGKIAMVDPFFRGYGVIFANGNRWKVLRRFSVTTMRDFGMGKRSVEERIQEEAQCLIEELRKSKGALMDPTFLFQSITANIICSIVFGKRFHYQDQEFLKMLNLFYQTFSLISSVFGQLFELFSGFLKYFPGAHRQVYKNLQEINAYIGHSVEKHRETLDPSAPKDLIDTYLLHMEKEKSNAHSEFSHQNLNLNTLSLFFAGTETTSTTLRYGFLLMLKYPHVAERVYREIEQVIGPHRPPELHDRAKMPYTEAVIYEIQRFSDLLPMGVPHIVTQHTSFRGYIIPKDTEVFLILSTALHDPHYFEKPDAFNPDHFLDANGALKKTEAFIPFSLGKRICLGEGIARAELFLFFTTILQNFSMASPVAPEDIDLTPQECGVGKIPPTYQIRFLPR
In short: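 Test compound at 50 or 100 μM was incubated with recombinant CYP2B6 (100 pmol/mL) in 100 mM potassium phosphate pH 7.4, 3 mM MgCl2 and 1 mM reduced GSH. Reactions were started with NADPH-regenerating mix, with no-NADPH controls, for 60 min. Methanol stop contained 1 μM 4OH-MDZ internal standard. Samples were centrifuged 20 min at 2000 × g, 4 °C. Supernatants were analysed by LC-UV(280 nm)-MS for metabolites and GSH adducts.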

GSH metabolite formation [3]: no GSH metabolite was detected
Structure (SMILES): Cc1ccnc2c1NC(=O)c1cccnc1N2C1CC1 [NVP, Nevirapine]
Ki [1]: […] | Increased risk for severe rash reactions in women [2]: 7 fold
